Measured values of several laboratories.
Compare with care: the assays were run in different laboratories.
BCHE: Cholinesterase (BCHE, Homo sapiens, UniProt P06276)
CYSLTR1: Cysteinyl leukotriene receptor 1 (CYSLTR1, Homo sapiens, UniProt Q9Y271)

Compound | target | observed | action | method | concentration | inhibition
C=CCn1c2cc(OC(=O)CCCCN3CCN(Cc4cccc(F)c4)CC3)ccc2c2ccnc(C)c21 | BCHE | enzyme activity | inhibitor | Ellman | 1 µM | 17.3%
CC(C)C[C@H](NC(=O)[C@H](Cc1ccccc1)NC(=O)c1cnccn1)B(O)O | Plasma kallikrein (KLKB1, Homo sapiens, UniProt P03952) | enzyme activity | inhibitor | – | 33 µM | 94.2%
O=C(Nc1cccnn1)N1CCN([C@@H]2CCOc3cc(C(F)(F)F)ccc32)CC1 | CYSLTR1 | ligand displacement | – | – | 20 µM | 6%
C=CCn1c2cc(OC(=O)CCCCCCN3CCN(Cc4ccccc4)CC3)ccc2c2ccnc(C)c21 | BCHE | enzyme activity | inhibitor | Ellman | 1 µM | 36.8%
Cn1cc(-c2cc(F)cc(N3CCn4c(cc5c4CCCC5)C3=O)c2CO)cc(Nc2ccc(N3CCN(C4COC4)CC3)cn2)c1=O | Tyrosine-protein kinase Fgr (FGR, Homo sapiens, UniProt P09769) | enzyme activity | inhibitor | – | 0.1 µM | 40%
COc1ccc(S(=O)(=O)N2CCCCC2)cc1C | CYSLTR1 | ligand displacement | – | radioligand | 10 µM | < 30%
CCN(CC)CCCC[C@H](NC(=O)[C@H](CC(C)C)NC(=O)[C@H](C)NC(=O)[C@H](Cc1ccccc1)NC(=O)c1ccc(C(C)(C)C)cc1)C(=O)N[C@@H](CO)C(=O)OC | Melanocortin receptor 4 (MC4R, Homo sapiens, UniProt P32245) | ligand displacement | – | radioligand | 10 µM | 16%
COc1ccc2c(c1)[nH]c1c(C)nccc12 | DNA dC->dU-editing enzyme APOBEC-3B (Homo sapiens, UniProt Q9UH17) | enzyme activity | inhibitor | fluorescence | 100 µM | 53.6%
C=CCn1c2cc(OC(=O)CCCCN3CCN(Cc4ccccc4Cl)CC3)ccc2c2ccnc(C)c21 | BCHE | enzyme activity | inhibitor | Ellman | 1 µM | 46.1%
CN(CCN1CCC(OC(=O)Nc2ccccc2-c2ccccc2)CC1)C(=O)c1ccc(CN2CCC(C(N)=O)CC2)cc1 | CYSLTR1 | ligand displacement | – | radioligand | 1 µM | -13%
C#Cc1n[nH]c2c(-c3cn([C@@H](C)c4ccccc4)c(=O)[nH]c3=O)cc(F)cc12 | Fibroblast growth factor receptor 1 (FGFR1, Homo sapiens, UniProt P11362, V561M) | enzyme activity | inhibitor | – | 0.1 µM | -4.7%
COCc1c(-c2cc3cc(C)cc(OC)c3s2)c2c(N)ncnn2c1CN1CCNC(=O)C1 | Interferon-induced, double-stranded RNA-activated protein kinase (EIF2AK2, Homo sapiens, UniProt P19525) | cell-free assay | – | competition with immobilised ligand | 1 µM | 97.3%
C=CCn1c2cc(OC(=O)CCCCN3CCN(Cc4ccccc4C)CC3)ccc2c2ccnc(C)c21 | BCHE | enzyme activity | inhibitor | Ellman | 1 µM | 39.8%
C#Cc1n[nH]c2c(-c3cn([C@@H](C)c4ccccn4)c(=O)[nH]c3=O)cc(F)cc12 | Fibroblast growth factor receptor 1 (FGFR1, Homo sapiens, UniProt P11362) | enzyme activity | inhibitor | – | 0.1 µM | 5.4%
